Converted amounts (≈) assume the structure as drawn. The source made the active and inactive calls. The calls are words filed in the database; no cut-off is given here.
Tests used:
[1] = system: Plasmodium falciparum; assay: Antiplasmodial activity against Plasmodium falciparum NF54; type: functional, organism-based
How it was run: (§1)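 P. falciparum (NF54 chloroquine-sensitive, K1 chloroquine-resistant) cultured in vitro in human A+ erythrocytes with Albumax. Readout is inhibition of parasite-specific [3H]hypoxanthine incorporation. IC50 in µg/mL taken from logarithmic dose–response curves.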

[2] = system: Plasmodium falciparum; assay: Antiplasmodial activity against Plasmodium falciparum K1; type: functional, organism-based; how it was run: as §1
[3] = system: Trypanosoma brucei rhodesiense; assay: 50% antitrypanosomal activity against Trypanosoma rhodesiense; type: functional, organism-based
How it was run: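 T. brucei rhodesiense grown axenically in culture medium supplemented with horse serum. IC50 in µg/mL.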

[4] = system: Trypanosoma cruzi; assay: 50% antitrypanosomal activity against Trypanosoma cruzi; type: functional, organism-based
How it was run: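 Tulahuen strain of T. cruzi expressing E. coli β-galactosidase, grown as intracellular amastigotes in mammalian fibroblasts with drug for 5 days. Viability read colorimetrically from β-galactosidase turnover of chlorophenol red β-D-galactopyranoside, quantified on an ELISA reader. IC50 in µg/mL.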

[5] = system: L6; assay: Cytotoxic effect in rat skeletal muscle myoblast L6 cells; type: functional, cell-based
How it was run: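 Rat L6 skeletal muscle myoblast cells. IC50 in µg/mL.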

[6] = molecular target: Tyrosine-protein kinase Lck (Homo sapiens) (UniProt P06239); assay: Inhibition of p56 Lck tyrosine kinase at 200 ug/mL (inactive)
[7] = system: Aspergillus pseudoglaucus; assay: Zone of inhibition from the edge of a circular filter disk impregnated with test substance, against Eurotium repens (antifungal activity); NA means inactive.; type: functional, organism-based
How it was run: (§2)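 Agar diffusion assay. Filter disks loaded with 0.02 mg sample each. Zone of inhibition measured in mm from the disk edge against the fungi Eurotium repens or Ustilago violacea (Microbotryum violaceum).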

[8] = system: Microbotryum violaceum; assay: Zone of inhibition from the edge of a circular filter disk impregnated with test substance, against Ustilago violacea (antifungal activity); NA means inactive.; type: functional, organism-based; how it was run: as §2
[9] = Plasmodium falciparum, read-out: IC50
[10] = Trypanosoma brucei, read-out: IC50
[11] = Trypanosoma cruzi, read-out: IC50

Tyrosine-protein kinase Lck (Homo sapiens), sequence (P06239 2-509 limits assumed): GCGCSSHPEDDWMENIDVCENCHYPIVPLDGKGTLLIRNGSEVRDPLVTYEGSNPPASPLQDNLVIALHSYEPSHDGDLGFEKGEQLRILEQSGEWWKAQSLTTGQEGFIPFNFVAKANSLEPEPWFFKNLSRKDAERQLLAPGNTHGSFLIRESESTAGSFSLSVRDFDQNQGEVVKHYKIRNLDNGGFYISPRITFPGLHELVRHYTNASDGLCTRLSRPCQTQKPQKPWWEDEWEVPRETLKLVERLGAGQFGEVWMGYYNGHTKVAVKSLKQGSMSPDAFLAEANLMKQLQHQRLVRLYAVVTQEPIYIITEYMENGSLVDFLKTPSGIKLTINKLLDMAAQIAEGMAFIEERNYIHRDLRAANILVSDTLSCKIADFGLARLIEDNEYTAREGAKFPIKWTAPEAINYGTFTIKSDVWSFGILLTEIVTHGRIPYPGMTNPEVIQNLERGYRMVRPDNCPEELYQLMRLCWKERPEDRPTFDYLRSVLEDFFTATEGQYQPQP

Row | Structure (SMILES) | IC50 [1, 9] [µg/mL] | IC50 [2, 9] [µg/mL] | IC50 [3, 10] [µg/mL] | IC50 [4, 11] [µg/mL] | IC50 [5] [µg/mL] | other results
1 | CCCCC/C=C/C(=O)O[C@H]1C[C@@H]2[C@H](CCCCC(O)CCC)CCC[C@@H]2N(C(=O)c2ccc(Br)cc2)[C@@H]1C (stereo partly specified) | 0.4 (≈ 0.662 µM) | 0.5 (≈ 0.827 µM) | 36.9 (≈ 60.9 µM) |  |  | 
2 | CCCC(O)CCCC[C@@H]1CCC[C@@H]2N[C@H](C)[C@@H](O)C[C@H]12 (stereo in doubt; 1) [listing 1 of 2 here] | 10 (≈ 33.6 µM) | 6.1 (≈ 20.5 µM) |  | 37.2 (≈ 125 µM) | > 30 | IC50 [3]: 5.6 µg/mL (≈ 18.8 µM)
3 | CCCC(O)CCCC[C@@H]1CCC[C@@H]2N[C@H](C)[C@@H](O)C[C@H]12 (stereo in doubt; 1) [listing 2 of 2 here] |  |  |  |  |  | NA [6]: inactive
4 | CCCC(O)CCCC[C@@H]1CCC[C@@H]2N[C@H](C)[C@@H](O)C[C@H]12 (stereo in doubt; 2) [listing 1 of 2 here] |  |  |  |  | > 30 | IC50 [4]: 37.3 µg/mL (≈ 125 µM); IC50 [1]: 10 µg/mL (≈ 33.6 µM); IC50 [2]: 4 µg/mL (≈ 13.4 µM); IC50 [3]: 1.97 µg/mL (≈ 6.62 µM)
5 | CCCC(O)CCCC[C@@H]1CCC[C@@H]2N[C@H](C)[C@@H](O)C[C@H]12 (stereo in doubt; 2) [listing 2 of 2 here] |  |  |  |  |  | NA [7]: inactive; NA [8]: inactive; NA [6]: inactive
6 | C[C@@H]1CC[C@H]2[C@@H](C)C(=O)O[C@@H]3O[C@@]4(C)CC[C@@H]1[C@]32OO4 [ARTEMISININ] | 0.003 (≈ 0.0106 µM) | 0.001 (≈ 0.00354 µM) |  |  |  | 
7 | CCCCC/C=C/C(=O)O[C@H]1C[C@@H]2[C@H](CCCCC(O)CCC)CCC[C@@H]2N[C@@H]1C (stereo partly specified) [LEPADIN E] | 0.9 (≈ 2.13 µM) | 0.4 (≈ 0.949 µM) | 0.38 (≈ 0.901 µM) | 2.2 (≈ 5.22 µM) | 16.2 (≈ 38.4 µM) | 
8 | CCCCC/C=C/C(=O)O[C@H]1C[C@@H]2[C@H](CCCCC(O)CCC)CCC[C@@H]2N[C@H]1C (stereo partly specified) [LEPADIN F] | 0.3 (≈ 0.711 µM) | 0.2 (≈ 0.474 µM) | 0.23 (≈ 0.545 µM) | 2.6 (≈ 6.17 µM) | 18.3 (≈ 43.4 µM) | 
9 | Nc1nc(N)nc(Nc2ccc([As]3SCC(CO)S3)cc2)n1 (stereo unspecified) [MELARSOPROL] |  |  | 0.0026 | 0.6 |  | 

Reference: ChEMBL document CHEMBL1135503, “Lepadins D-F: antiplasmodial and antitrypanosomal decahydroquinoline derivatives from the tropical marine tunicate Didemnum sp” (J Med Chem, 2002)
